HSP90 inh: inhibitors of HSP90 luciferase refolding in rabbit reticulocyte lysate. luciferase refolding luminescence, 3 h. inhibition, % at 5.6 µM. actives 0.91% (n = 290,000);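 active means inhibition above the screen-wide mean plus 3 SD, computed separately per campaign, cut at about 16% in these data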;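 further: 0% = DMSO wells and 100% = 60 µM geldanamycin wells; inhibitors lower the luminescence because luciferase stays unfolded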
TbHK1 inh: T. brucei hexokinase 1 inhibition; recombinant TbHK1, G6PDH-coupled NADH A340; AID 1430; actives 0.11% (n = 220,000); inhibition, % at 10 µM;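 active means inhibition of 50% or more in the single-dose primary screen; inactive means inhibition below 50%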
HKDC1 inh: inhibitors of human hexokinase HKDC1. Q2TB90. recombinant HKDC1, G6PDH/diaphorase resazurin coupled fluorescence. actives 0.16% (n = 340,000). AID 493160. inhibition, % at 20 µM;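 active means inhibition above about 35% when tested at 20 µM, limit read from the data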;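 further: plate controls were DMSO wells with enzyme for no effect and DMSO wells lacking enzyme for full effect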
Target sequence (Q2TB90 whole entry, looked up): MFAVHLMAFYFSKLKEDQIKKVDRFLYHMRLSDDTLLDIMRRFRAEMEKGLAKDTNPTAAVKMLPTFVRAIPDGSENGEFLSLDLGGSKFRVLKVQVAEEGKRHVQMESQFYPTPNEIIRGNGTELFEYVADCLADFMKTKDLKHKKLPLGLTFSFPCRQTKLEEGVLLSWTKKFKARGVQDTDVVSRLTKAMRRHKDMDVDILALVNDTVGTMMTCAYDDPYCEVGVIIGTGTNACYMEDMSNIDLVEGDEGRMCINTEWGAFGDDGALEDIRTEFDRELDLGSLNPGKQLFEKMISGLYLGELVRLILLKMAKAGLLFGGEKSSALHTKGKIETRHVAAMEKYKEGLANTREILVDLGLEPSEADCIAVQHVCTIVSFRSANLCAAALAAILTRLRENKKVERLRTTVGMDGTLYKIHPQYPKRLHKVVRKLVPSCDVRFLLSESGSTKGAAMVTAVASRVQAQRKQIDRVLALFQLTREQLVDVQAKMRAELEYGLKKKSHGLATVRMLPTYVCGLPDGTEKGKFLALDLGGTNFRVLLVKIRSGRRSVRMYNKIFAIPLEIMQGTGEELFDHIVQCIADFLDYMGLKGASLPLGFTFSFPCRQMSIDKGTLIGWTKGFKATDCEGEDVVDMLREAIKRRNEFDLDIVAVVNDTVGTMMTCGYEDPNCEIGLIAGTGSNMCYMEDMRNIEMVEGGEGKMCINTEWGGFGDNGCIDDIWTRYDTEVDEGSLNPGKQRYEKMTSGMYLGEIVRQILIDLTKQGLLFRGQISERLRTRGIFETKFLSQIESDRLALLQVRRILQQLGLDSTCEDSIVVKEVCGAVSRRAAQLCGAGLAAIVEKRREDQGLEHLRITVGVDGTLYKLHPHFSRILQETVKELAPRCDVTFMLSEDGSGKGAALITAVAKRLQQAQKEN
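Test system: HK5 enzyme. Quantity: 5 µg/mL HK5 final. Reagent: glucose and ATP substrates. Schedule: 90 min reaction incubation at room temperature, dark. Technique: resazurin-to-resorufin fluorescence via G6PDH and diaphorase coupling, 525/613 nm. Control set: DMSO wells with and without enzyme mix.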
Hsp70 activator: Hsp70 transcriptional activation, primary screen; HeLa Hsp70 promoter luciferase reporter, luminescence; scaled: vehicle 0, proteasome-inhibitor control 100%; activation, % at 10 µM; actives 0.04% (n = 200,000); AID 1203;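 active means activation above the mean across all tested compounds plus 3 SD, cutoff set per campaign, cut at about 5.5% in these data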;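 further: 100% = MG132 at 30 µM as the positive control and 0% = DMSO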
HSF1 activator: increases HSF-1 driven luciferase reporter signal; activation, % at 9 µM; NIH3T3-HGL HSF-1 luciferase reporter, MG132, 8 h; 100% = twice DMSO control signal; actives 1.7% (n = 300,000);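 active means mean replicate activation of at least 50% with a set share of replicates each reaching 50%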;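 further: 0% = median of the neutral control wells and 100% = twice that signal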
HSF1 inh: HSF1 inhibition; NIH3T3-HGL HSE-luciferase, MG132-induced, luminescence 8 h; hits give low values; activity change, negative = inhibition, % at 7.5 µM (by protocol); actives 0.77% (n = 300,000); AID 2098;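 active means more than half of replicate wells show activity change below -50%, luminescence cut by over half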;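 further: luciferase reports HSF-1 transcriptional activity via heat shock element; 0% = median of DMSO wells and -100% = zero luminescence signal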
* hit, by the source's call; / = no result given. Compounds with a hit are over-represented: about 3.1% of the library has one in this group of screens.

SMILES	HSP90 inh	TbHK1 inh	HKDC1 inh	Hsp70 activator	HSF1 activator	HSF1 inh
CCOC(=O)c1cn[nH]c1C(F)(F)F	1	-10	4	/	57*	26
O=C(COC(=O)C1CSC2(c3ccc(F)cc3)CCC(=O)N12)NC(=O)NC1CCCC1 (centres undefined)	5	-7	8	0	57*	20
Cc1cc(C)c(C)c(S(=O)(=O)NCCCn2ccnc2)c1C	1	/	-3	/	-2	-5
CSc1ccc(/C=C/C(=O)OCC(=O)c2ccc[nH]2)cc1	/	/	-1	/	/	/
Cc1ccc(S(=O)(=O)Nc2cccc3cccnc23)c([N+](=O)[O-])c1	6	/	7	/	220*	161
CC(C)NC(=O)N(O)C1N(Cc2ccc3c(c2)OCO3)C(=S)SC1(C)C (centres undefined)	0	5	0	0	-67	-58*
Cc1noc(C)c1CSCC(=O)N1CCN(c2ccc(F)cc2)CC1	2	-5	5	-1	10	12
CC[C@@]1(c2ccccc2)C(=O)N(C(=O)OC)N1C(=O)OC	-5	/	3	/	-2	5
CCOc1ccc(C2C(C(=O)c3cccs3)=C(O)C(=O)N2CCN2CCOCC2)cc1 (centres undefined)	2	/	-3	/	-7	3
O=c1c2ccccc2oc2cc(C#Cc3ccccn3)ccc12	/	/	-3	/	63*	40
COC(=O)c1ccc(N2CCN(C(C)=O)CC2)c(NC(=O)COc2ccccc2C)c1	8	-6	0	0	-72	-64*
COC(=O)C(=C/C(C)=C/c1cccs1)C(=O)OC	1	-26	4	0	66*	32
CCC(=O)N1CCN(c2ccc(NC(=O)c3ccc([N+](=O)[O-])o3)cc2)CC1	5	-8	-2	1	-80	-76*
O=C(NCC(=O)N(c1cccc(F)c1)C(C(=O)NC1CCCC1)c1ccncc1)c1ccco1 (centres undefined)	8	/	2	/	54*	40
COC(=O)c1ccc(CN2CCN(CCc3ccccc3)C(CCO)C2)cc1 (centres undefined)	-3	-4	-6	0	-78	-72*
COc1ccc(NC(=O)Cc2ccc(Cl)c(Cl)c2)cn1	0	-7	-6	0	16	3
CCOC(=O)Cc1csc(SCn2nnc3ccccc3c2=O)n1	1	-5	-3	1	2	-6
CCOC(=O)c1cccc(-c2ccc(C=O)o2)c1	-1	-36	-1	0	19	8
O=Cc1ccc(-c2nc3ccccc3s2)o1	13	-39	12	0	63*	36
CSc1ccc(C2NC(=O)c3ccccc3N2)cc1 (centres undefined)	/	/	-4	/	69*	45
O=C1OC(Nc2cc(Br)cc3cccnc23)c2ccccc21 (centres undefined)	17*	-8	2	0	7	8
COc1ccc(NC(=O)C2CCCCN2S(=O)(=O)c2ccccc2)cc1S(=O)(=O)N1CCOCC1 (centres undefined)	/	/	-4	/	/	/
Cc1ccc(C(=O)/C=C/c2ccc(-c3ccccc3[N+](=O)[O-])o2)cc1	-1	0	6	0	-1	2
COc1cccc(NC(=O)CN(C)C(=O)c2ccc(NC(=O)CC3SC(N4CCCC4)=NC3=O)cc2)c1 (centres undefined)	/	/	-1	/	/	/
COc1cc(NS(=O)(=O)c2ccc(NC(=O)/C=C/C(=O)O)cc2)nc(OC)n1	0	/	2	/	-75	-72*
SMILES	HSP90 inh	TbHK1 inh	HKDC1 inh	Hsp70 activator	HSF1 activator	HSF1 inh
C/C(CC(=O)Nc1cccc(Cl)c1Cl)=N\NC(=O)c1ccccc1Br	1	-6	-4	0	42	10
C=CCn1c(=O)c2c3c(sc2n2c(Nc4ccccc4)nnc12)CCCC3	-3	3	5	0	68*	43
O=C(Oc1cccc2c(O)cccc12)c1ccco1	/	/	16	/	/	/
Cc1cc(C)n(-c2cc(=O)n(C)c(=O)n2C)n1	0	-7	-7	0	67*	17
O=c1c2c3c(sc2nc(NCCO)n1Cc1ccco1)CCCCC3	4	-11	-9	0	-61	-57*
Cc1ccc(/C=C/C(=O)c2cc(Br)ccc2OC(=O)c2ccco2)cc1	7	-6	30	0	12	-12
COC(=O)c1ccc(C)c(NC(=O)Cc2ccc([N+](=O)[O-])cc2)c1	1	4	/	0	-23	0
